PostGolgi yeast: growth inhibition of a yeast mutant, post-Golgi transport screen; post-Golgi transport phenotypic cell assay; inhibition, % at 10 µM; 98,000 compounds, 0.9% hits;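 further: yeast cells grown in 1536-well plates; yeast grown about 18 h at 30C before absorbance read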
PostGolgi ctrl: inhibits growth of the yeast control strain. efflux-deficient yeast background strain, growth absorbance A615, 16 h. inhibition, % at 10 µM. 98,000 compounds, 5% hits
Ecoli tolC: blocks growth of E. coli BW25113 tolC mutant; OD615; growth inhibition, % at 10 µM (by protocol); 65,000 compounds, 2.2% hits;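 active means growth inhibition at or above a cutoff equal to the mean over every tested compound plus 3 SD, cut at about 60% in these data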;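 further: growth measured after 20 h incubation at 37 °C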
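signal = optical density read at 615 nm | test system = E. coli ΔtolC::kan strain BW25113 | timing = 20 h compound exposure of bacteria at 37 °C | buffer or medium = LB medium plus 50 µg/mL kanamycin | compound dosing = 10 µM final, single dose | evaluation = % inhibition of E. coli growth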
Ecoli WT expand: E. coli BW25113 growth inhibition, expanded screen; OD600 absorbance; growth inhibition, % at 100 µM; 98,000 compounds, 0.15% hits; AID 710;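 active means growth inhibition above about 50% at one test dose, limit read from the data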;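 further: growth measured after 20 h incubation at 37 °C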
HePTP inhibitor: human HePTP phosphatase inhibition; recombinant HePTP phosphatase activity, OD absorbance; inhibition, % at 20 µM; 110,000 compounds, 0.64% hits; in the data active means inhibition above about 50%;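 further: plate controls were vehicle for no effect and reference inhibitor for full effect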
Target sequence (P35236 whole entry, looked up): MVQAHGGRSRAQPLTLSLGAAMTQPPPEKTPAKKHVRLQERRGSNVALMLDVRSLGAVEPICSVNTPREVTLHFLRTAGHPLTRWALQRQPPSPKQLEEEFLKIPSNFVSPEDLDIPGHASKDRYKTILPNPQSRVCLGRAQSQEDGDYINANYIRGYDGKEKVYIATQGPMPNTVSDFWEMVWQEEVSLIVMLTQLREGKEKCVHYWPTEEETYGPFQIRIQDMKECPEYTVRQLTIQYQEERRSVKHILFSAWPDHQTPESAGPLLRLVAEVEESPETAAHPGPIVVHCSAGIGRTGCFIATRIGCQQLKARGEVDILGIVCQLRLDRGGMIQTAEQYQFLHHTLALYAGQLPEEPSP
PLAP act: human PLAP activation. purified PLAP enzyme, luminescent substrate read-out; active compounds read high. 96,000 compounds, 1.2% hits. activation fold at 20 µM; in the data active means activation fold above about 2
An asterisk follows results filed as active; . = not tested or not shown. Compounds with a hit are over-represented: about 5.5% of the library has one in this group of screens. Unless noted, no stated cut-off is given here; in the data, active means inhibition above about 30%; inactive means the rest.

SMILES | PostGolgi yeast | PostGolgi ctrl | Ecoli tolC | Ecoli WT expand | HePTP inhibitor | PLAP act
O=C1NC(=S)S/C1=C/c1cn(CCOc2ccc(Br)cc2)c2ccccc12 | . | . | . | . | 8 | .
O=C(Nc1ccccc1)c1nnsc1S(=O)c1ccc(Cl)cc1 (stereo unspecified) | 105* | 102* | . | 18 | . | 0.9
Nc1nnc(CSc2ccccc2)s1 | . | . | . | . | 3 | .
Cc1ccc(-c2cc3nc4c(c(=O)n3[nH]2)SCC4)cc1 | . | . | . | . | 5 | .
Cc1ccc(C(=O)Nc2ccccc2-c2ccccc2)o1 | 6 | 35* | . | 5 | . | 1
c1ccc(-c2ccccc2-c2nc(-c3ccncc3)no2)cc1 | 17 | 56* | 24 | 9 | -3 | 0.9
NS(=O)(=O)c1ccc(N2N=C(/C=C/c3ccc(F)cc3)CC2c2ccc(F)cc2)cc1 (stereo unspecified) | . | . | . | . | -3 | .
COc1ccc(N2CCN(C(=O)c3c(-c4ccccc4)noc3C)CC2)cc1 | 0 | 0 | -3 | -4 | -4 | .
CCc1cccc(NC(=O)c2ccc(NS(=O)(=O)c3c(C)noc3C)cc2)c1 | 0 | 0 | 77* | 14 | -11 | 1.3
COc1cccc2[nH]c3c(N4CCN(Cc5ccc6c(c5)OCO6)CC4)ncnc3c12 | -5 | 10 | 41 | 0 | 8 | 2.1*
O=[N+]([O-])c1ccc(N=Cc2cc(I)cc(I)c2O)c(O)c1 | . | . | . | . | 76* | .
CC1=Nc2cc([N+](=O)[O-])ccc2NC(=O)C1 | . | . | . | . | 6 | .
CN1CCN(Cn2cc(/C=C/C(=O)c3ccccc3)c3ccccc32)CC1 | 15 | 34* | . | 4 | . | 0.8
COC(=O)c1ccc(NC(=O)Cc2ccccc2[N+](=O)[O-])cc1 | . | . | . | . | 2 | .
COC(=O)c1ccc2c(c1)C1C=CCC1C(c1ccc([N+](=O)[O-])cc1)N2 (stereo unspecified) | . | . | . | . | 10 | .
CCC(C)C(=O)Nc1nc(C)c(-c2csc(Nc3ccc(Cl)cc3)n2)s1 (stereo unspecified) | 0 | 24 | . | -9 | . | 1
CCN(CC)c1ccc(/C=N/N2C(=O)c3ccccc3C2=O)cc1 | . | . | . | . | 102* | .
Cc1ccc(NC2CC(C)N(C(=O)CN3C(=O)c4ccccc4C3=O)c3ccc(C)cc32)cc1 (stereo unspecified) | . | . | . | . | 8 | .
Cc1ccc(S(=O)(=O)NNC(=O)C(=O)NNc2ccccn2)cc1 | 0 | 6 | . | 32 | . | 2.4*
COc1ccc(-c2csc(NC(=O)C3CCCCN3S(=O)(=O)c3ccccc3)n2)cc1 (stereo unspecified) | 6 | 52* | . | -14 | . | 1
CC(=O)Nc1ccc(NC(=O)Cn2cnc3c2c(=O)n(C)c(=O)n3C)cc1 | . | . | . | . | 1 | .
OCCN1CCN(Cc2cccc(Oc3ccc(Cl)cc3)c2)CC1 | 4 | 44* | 12 | 14 | 10 | 1.7
Cn1c(-c2nc3ccccc3n2C)nc2ccccc21 | . | . | . | . | -9 | .
CN(C)c1ccc(/C=C2/SC(N3CCOCC3)=NC2=O)cc1 | . | . | . | . | 3 | .
COc1cc2c(C(=O)N3CCN(c4ccccc4)CC3)c(C)oc2cc1Br | 0 | 35* | 10 | -13 | -2 | 1
SMILES | PostGolgi yeast | PostGolgi ctrl | Ecoli tolC | Ecoli WT expand | HePTP inhibitor | PLAP act
COc1ccc(Cn2c(-c3ccco3)nc3oc4ccccc4c(=O)c3c2=O)cc1 | 6 | -2 | -31 | -21 | 8 | 0.8
COc1ccc(Cl)cc1N(C)C(=O)CCc1nc(-c2ccc(C)cc2)no1 | -3 | 33* | 90* | -24 | 6 | 1.6
Cc1ccc(NC(=S)NNC(=O)c2nn(C)c(C)c2Cl)cc1 | 13 | -1 | . | 5 | . | 2.3*
COc1ccc(S(=O)(=O)N2CCN(c3cccc(C)c3C)CC2)cc1 | -10 | 35* | 38 | -15 | 4 | 1.1
COc1ccc(-c2nc3ccccc3c(=O)n2CCCN2CCOCC2)cc1 | -4 | 1 | 1 | 6 | 1 | 1.3
Cc1nn(CC(=O)Nc2c(F)cc(F)cc2Br)c(C)c1[N+](=O)[O-] | . | . | . | . | -1 | .
O=C(CN1CCOCCOCCN(CC(=O)Nc2ccccc2)CCOCC1)Nc1ccccc1 | 30* | 2 | -31 | 0 | 10 | 1.9
Cc1cccc(C(C)C)c1NC(=O)COc1ccc2c(C)cc(=O)oc2c1 | . | . | . | . | 9 | .
O=c1cc(-c2cc(O)c3c(O)c4ccccc4c(O)c3c2O)c(=O)c2c(=O)c3ccccc3c(=O)c1=2 | . | . | . | . | 84* | .
C=CCNc1oc(Cc2cccc3ccccc23)nc1C#N | -15 | 19 | 39 | -3 | 5 | 0.7
O=[N+]([O-])c1cccnc1N1CCC(c2cc(-c3ccc(Cl)cc3)n[nH]2)CC1 | 3 | 69* | . | -7 | . | 1.6
Cc1ccc(S(=O)(=O)N2CCN(CC(=O)NC3CCCc4ccccc43)CC2)cc1C (stereo unspecified) | 2 | 19 | . | 0 | . | 2.1*
CC(=O)Nc1ccc(S(=O)(=O)NN2C(=O)c3ccccc3C2=O)cc1 | . | . | . | . | 4 | .
COc1c(Cl)cc(C(=O)Nc2ccc(F)c([N+](=O)[O-])c2)cc1Cl | . | . | . | . | 5 | .
O=C(Nc1cccc(Br)c1)C1CC1 | . | . | . | . | -12 | .
COc1ccc(-c2nc(C(N)=O)c3[nH]c(=O)n(-c4ccccc4OC)c3n2)c(OC)c1 | -1 | 5 | -2 | 7 | 2 | 2.4*
Cc1ccc(C(=O)Nc2ccccc2C(N)=O)o1 | -9 | -2 | 35 | 26 | 2 | 0.8
O=C(Nc1nc2ccccc2s1)C1CCCN1S(=O)(=O)c1ccc(Cl)cc1 (stereo unspecified) | 0 | 68* | 86* | -7 | -1 | 1.1
O=C1CCC(=O)N1c1nc2n(n1)C(c1ccccc1)C=C(c1ccc(Br)cc1)N2 (stereo unspecified) | 12 | 2 | 17 | -8 | 8 | 2*
O=C(CCSc1nnc(-c2ccncc2)o1)Nc1ccccc1Cl | -4 | 1 | . | 7 | . | 0.7
Cc1cccc(C(=O)Nc2ccc(NC(=O)Cc3ccccc3)cc2)c1 | . | . | . | . | 1 | .
Cc1c(C)[n+](=O)c(-c2ccco2)c(C)n1[O-] | -1 | 31* | -15 | 0 | 5 | 1.1
Cc1ccc(CC2CC2(Cl)Cl)c([N+](=O)[O-])c1 (stereo unspecified) | . | . | . | . | 1 | .
CCN1CC(O)=C(c2nc3ccccc3s2)C1=N | -2 | 8 | . | 13 | . | 2.1*
Clc1ccccc1CN1CCN(N=Cc2cccc(Br)c2)CC1 | . | . | . | . | -12 | .
SMILES | PostGolgi yeast | PostGolgi ctrl | Ecoli tolC | Ecoli WT expand | HePTP inhibitor | PLAP act
Cc1ccc(NC(=S)NC2CC(C)(C)NC(C)(C)C2)cc1 | . | . | . | . | -3 | .
CCOc1ccc(C2/C(=C(\O)c3ccc(C)cc3)C(=O)C(=O)N2CCCC(=O)O)cc1 (stereo unspecified) | . | . | . | . | -23 | .
COc1ccc(COC(=O)NC2CCN(S(=O)(=O)c3ccc(OC)cc3)CC2)cc1 | -3 | 4 | . | -1 | . | 0.9
CC(C)(C)C1CCc2nc(NC(=O)Cc3cn4ccsc4n3)sc2C1 (stereo unspecified) | 0 | 46* | 58 | 4 | 5 | 1.5
Cc1ccc2c(c1)C1C=CCC1C(C(=O)O)N2 (stereo unspecified) | . | . | -14 | . | 102* | .
Cc1ccc(-c2nnc(N3CCN(C(=O)COc4ccccc4)CC3)c3ccccc23)cc1 | -1 | 50* | . | -7 | . | 1.6
O=C(/C=C/c1ccco1)Nc1ccccc1 | . | . | . | . | -6 | .

Screening data: PubChem BioAssay, several laboratories
